From ChEMBL document CHEMBL1126205, “Novel spirosuccinimides with incorporated isoindolone and benzisothiazole 1,1-dioxide moieties as aldose reductase inhibitors and antihyperglycemic agents” (1992) come the findings set out here.

Assay [1] concerns Rattus norvegicus. Put plainly: In vivo galactitol inhibitory activity measured by its ability to inhibit galactitol accumulation in sciatic nerve at 3 mg/Kg/day; NS=Not significant (% Inhibition). The class given is functional, organism-based. The procedure, abridged:
(§1)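 Rats (n = 6) fed 20% galactose for 4 days, with compound given in the diet at the stated daily dose. Galactitol accumulation was measured in lens, sciatic nerve and diaphragm, and % inhibition was taken versus the nontreated group. Means are from three to eight drug-treated tissue samples. Dunnett's multiple comparison test was applied, with p > 0.05 reported as not significant.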

Assay [2] has as its system Rattus norvegicus. Put plainly: In vivo galactitol inhibitory activity measured by its ability to inhibit galactitol accumulation in sciatic nerve at 6 mg/Kg/day; NS=Not significant (% Inhibition). The class given is functional, organism-based. The gist of the method: as §1
Assay [3] concerns Rattus norvegicus. Briefly: In vivo galactitol inhibitory activity measured by its ability to inhibit galactitol accumulation in sciatic nerve at 10 mg/Kg/day; NS=Not significant (% Inhibition). The class given is functional, organism-based. The gist of the method:
as §1

Assay [4] addresses Aldo-keto reductase family 1 member B1 (Bos taurus) (UniProt P16116). Put plainly: In vitro aldose reductase inhibitory activity measured by NADPH-dependent inhibition of glyceraldehyde reduction in a partially purified bovine lens preparation at 10E-7 M. The procedure, abridged: (§2)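 Aldose reductase partially purified from bovine lens. Inhibition of NADPH-dependent glyceraldehyde reduction is measured at the single stated concentration and reported as percent inhibition, the mean of two determinations.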

Assay [5] deals with Mus musculus. Put plainly: Antihyperglycemic activity measured as percent decrease in mice plasma glucose at 100 mg/Kg/day. The class given is functional. The procedure, abridged:
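Male db/db (C57BL/KsJ) mice, 4–6 per group, dosed at 100 mg/kg per day. Plasma glucose of the drug-treated group is expressed as percent decrease relative to a vehicle-treated control group. Values are mean ± SE, with p < 0.05 marked.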

Assay [6] relates to Rattus norvegicus. Briefly: In vivo galactitol inhibitory activity measured by its ability to inhibit galactitol accumulation in diaphragm at 10 mg/Kg/day. The format is functional. The procedure, abridged:
(§3)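 Rats (n = 6) fed 20% galactose for 4 days, with compound given in the diet at the stated mg/kg per day. Galactitol accumulation in lens, sciatic nerve or diaphragm is scored as percent inhibition versus the non-treated group, as means of 3–8 drug-treated tissue samples. Dunnett's multiple comparison test applies; NS means p > 0.05.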

Assay [7] deals with Rattus norvegicus. Put plainly: In vivo galactitol inhibitory activity measured by its ability to inhibit galactitol accumulation in diaphragm at 3 mg/Kg/day; NS=Not significant (% Inhibition). The format is functional, organism-based. The gist of the method:
as §3

The subject of assay [8] is Rattus norvegicus. Briefly: In vivo galactitol inhibitory activity measured by its ability to inhibit galactitol accumulation in lens at 6 mg/Kg/day; NS=Not significant (% Inhibition). As to conditions: Lens of camera-type eye. The class given is functional, organism-based. The procedure, abridged:
as §3

Assay [9] concerns Rattus norvegicus. Briefly: In vivo galactitol inhibitory activity measured by its ability to inhibit galactitol accumulation in diaphragm at 6 mg/Kg/day; NS=Not significant (% Inhibition). The class given is functional, organism-based. The procedure, abridged:
as §3

In assay [10] the test system is Rattus norvegicus. Briefly: In vivo galactitol inhibitory activity measured by its ability to inhibit galactitol accumulation in lens at 10 mg/Kg/day; NS=Not significant (% Inhibition). The format is functional. As to conditions: Lens of camera-type eye. The procedure, abridged:
as §3

For assay [11], the system named is Rattus norvegicus. Put plainly: In vivo galactitol inhibitory activity measured by its ability to inhibit galactitol accumulation in lens at 3 mg/Kg/day; NS=Not significant (% Inhibition). The format is functional, organism-based. As to conditions: Lens of camera-type eye. The gist of the method: as §3
The target in assay [12] is Aldo-keto reductase family 1 member B1 (Bos taurus) (UniProt P16116). Put plainly: In vitro aldose reductase inhibitory activity measured by NADPH-dependent inhibition of glyceraldehyde reduction in a partially purified bovine lens preparation at 10E-6 M. The procedure, abridged:
as §2

The test system of assay [13] is Rattus norvegicus. Briefly: In vivo galactitol inhibitory activity measured by its ability to inhibit galactitol accumulation in sciatic nerve at 6 mg/Kg/day. The class given is functional. The gist of the method:
as §1

Assay [14] deals with Rattus norvegicus. Briefly: In vivo galactitol inhibitory activity measured by its ability to inhibit galactitol accumulation in lens at 6 mg/Kg/day. The class given is functional, Lens of camera-type eye. The gist of the method:
as §3

Assay [15] deals with Rattus norvegicus. Put plainly: In vivo galactitol inhibitory activity measured by its ability to inhibit galactitol accumulation in diaphragm at 6 mg/Kg/day. The class given is functional. The gist of the method: as §3
For assay [16], the system named is Rattus norvegicus. Put plainly: In vivo galactitol inhibitory activity measured by its ability to inhibit galactitol accumulation in diaphragm at 3 mg/Kg/day. The format is functional. The procedure, abridged: as §3
For assay [17], the system named is Rattus norvegicus. Briefly: In vivo galactitol inhibitory activity measured by its ability to inhibit galactitol accumulation in lens at 3 mg/Kg/day; NS=Not significant. Particulars: Lens of camera-type eye. The format is functional, organism-based. The procedure, abridged:
as §3

Assay [18] deals with Rattus norvegicus. Put plainly: In vivo galactitol inhibitory activity measured by its ability to inhibit galactitol accumulation in sciatic nerve at 10 mg/Kg/day. The class given is functional. The gist of the method:
as §1

For assay [19], the system named is Rattus norvegicus. Briefly: In vivo galactitol inhibitory activity measured by its ability to inhibit galactitol accumulation in sciatic nerve at 9 mg/Kg/day. The class given is functional. The procedure, abridged:
as §1

In assay [20] the test system is Rattus norvegicus. Briefly: In vivo galactitol inhibitory activity measured by its ability to inhibit galactitol accumulation in lens at 9 mg/Kg/day; NS=Not significant (% Inhibition). The class given is functional, organism-based. As to conditions: Lens of camera-type eye. The procedure, abridged:
as §1

Assay [21] has as its system Rattus norvegicus. Put plainly: In vivo galactitol inhibitory activity measured by its ability to inhibit galactitol accumulation in diaphragm at 9 mg/Kg/day. The class given is functional. The gist of the method: as §3
The test system of assay [22] is Rattus norvegicus. Put plainly: In vivo galactitol activity by measuring its ability to inhibit galactitol accumulation in sciatic nerve at 6 mg/Kg/day; NS=Not significant (% Inhibition). The class given is functional, organism-based. The gist of the method: as §3
Assay [23] relates to Mus musculus. Briefly: Antihyperglycemic activity measured as percent decrease in mice plasma glucose at 87 mg/Kg/day. The class given is functional. The procedure, abridged: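 Male db/db (C57BL/KsJ) mice, 4–6 per group, dosed at the stated mg/kg per day. Plasma glucose is expressed as percent decrease versus the vehicle-treated group. Values are mean ± SE.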
Assay [24] relates to Rattus norvegicus. Put plainly: In vivo galactitol inhibitory activity measured by its ability to inhibit galactitol accumulation in lens at 109 mg/Kg/day; NS=Not significant (% Inhibition). The class given is functional, organism-based. As to conditions: Lens of camera-type eye. The gist of the method:
as §3

Assay [25] concerns Rattus norvegicus. Briefly: In vivo galactitol inhibitory activity measured by its ability to inhibit galactitol accumulation in sciatic nerve at 109 mg/Kg/day; NS=Not significant (% Inhibition). The format is functional, organism-based. The procedure, abridged: as §1
Assay [26] deals with Rattus norvegicus. Briefly: In vivo galactitol inhibitory activity measured by its ability to inhibit galactitol accumulation in diaphragm at 109 mg/Kg/day. The class given is functional. The gist of the method:
as §3

Active and inactive are the calls of the source. The calls are words filed in the database; no cut-off is given here.

A word on the inhibition: it is the percentage by which the read-out fell short of the control. For orientation: inhibition in vivo means the share of the control response that was lost under treatment. Lower therefore signals a weak effect. A word on the Inhibition: it is the drop in the measured response relative to a control, in per cent. Lower therefore signals a response near the control.

`COC(=O)c1ccc2c(c1)C1(CC(=O)NC1=O)N(C)C2=O` (stereo not given): the inhibition entry in the assay with Rattus norvegicus [1], in the assay with Rattus norvegicus [2], with Rattus norvegicus [3], in the assay on Rattus norvegicus [7], in the assay with Rattus norvegicus [8] and in the assay on Rattus norvegicus [9] was “inactive” in each case. The inhibition result in the assay on Rattus norvegicus [10] and in the assay with Rattus norvegicus [11] was “inactive” each time. The inhibition in [4] was found to be 14%; in [12], 49%. The molecule further had a Decrease in the assay with Mus musculus [5] below 15%. This molecule also gave an inhibition in vivo at 10 mg/kg/day in the assay on Rattus norvegicus [6] of 16%.

Regarding `CN1C(=O)c2ccc(Cl)cc2C12CC(=O)NC2=O` (single isomer, unassigned; (+)), the values for the inhibition in vivo at 6 mg/kg/day in the assay on Rattus norvegicus [13] and in the assay on Rattus norvegicus [15] were 58% and 67%, respectively. The Inhibition with Rattus norvegicus [14] was 21%.

`Cc1cccc2c1C(=O)N(C)C21CC(=O)NC1=O` (stereo not given): the inhibition entry in the assay on Rattus norvegicus [1], with Rattus norvegicus [2] and in the assay with Rattus norvegicus [17] was “inactive” throughout. The inhibition in vivo at 3 mg/kg/day in the assay on Rattus norvegicus [16] worked out at 37%. The inhibition in vivo at 6 mg/kg/day with Rattus norvegicus [14] (Rattus norvegicus, Lens of camera-type eye) amounted to 28%; with Rattus norvegicus [15] it was 57%. In addition, the Inhibition in the assay on Rattus norvegicus [18] was found to be 50%. The inhibition in vivo at 10 mg/kg/day in the assay with Rattus norvegicus [18] (Rattus norvegicus, Sciatic nerve) was determined as 63%; in the assay with Rattus norvegicus [6], 69%; with Rattus norvegicus [10], 29%. Moreover, the inhibition in assay [4] stood at 11%; in assay [12] it was 59%.

For the molecule `CN1C(=O)c2cc(-c3ccccc3)ccc2C12CC(=O)NC2=O` (stereo not given), the inhibition entry in the assay on Rattus norvegicus [1], in the assay with Rattus norvegicus [20], in the assay with Rattus norvegicus [8] and in the assay on Rattus norvegicus [11] was “inactive” throughout. The inhibition in vivo at 3 mg/kg/day in the assay on Rattus norvegicus [16] was 29%. The results for the inhibition in vivo at 6 mg/kg/day in the assay with Rattus norvegicus [13] and with Rattus norvegicus [15] were 27% and 43%, respectively. For the same molecule, the values for the inhibition in vivo at 9 mg/kg/day in the assay with Rattus norvegicus [19] and in the assay with Rattus norvegicus [21] were 34% and 55%, respectively. Further, the inhibition in [4] came to 37%; in assay [12], 81%. Besides, in the assay on Mus musculus [5], the Decrease is below 15%.

As for `CN1C(=O)c2ccc(Cl)cc2C12CC(=O)NC2=O` (single isomer, unassigned; (-)), the values for the inhibition in assay [4] and in [12] were 0% and 33%, respectively. Moreover, the inhibition result with Rattus norvegicus [22] and with Rattus norvegicus [8] was “inactive” each time.

In the case of `CC(C)N1C2(CC(=O)NC2=O)c2ccccc2S1(=O)=O` (stereo not given), the Decrease in the assay with Mus musculus [23] was 27%.

Take `O=C1CC2(C(=O)N1)c1ccccc1C(=O)N2Cc1ccc(Cl)c(Cl)c1` (stereo not given): the inhibition in assay [4] was 18%; in [12], 45%. In addition, in the assay on Mus musculus [5], the Decrease is listed as 21%. Besides, the inhibition entry in the assay on Rattus norvegicus [24] and with Rattus norvegicus [25] was “inactive” in each case. This molecule yielded an inhibition in vivo at 109 mg/kg/day in the assay on Rattus norvegicus [26] of 33%.
